Results as given in ChEMBL document CHEMBL5661969, “Preclinical evaluation of a potent novel DNA-dependent protein kinase inhibitor NU7441” (Cancer Res, 2006).

How the values were obtained:
[1] = Elimination half life in BALB/c mouse at 10 mg/kg, ip by HPLC analysis; format: ADME, organism-based; settings: in vivo, read-out: beta t1/2
How it was run: (§1)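 Female BALB/c mice dosed 5 mg/kg i.v. in 10% DMSO/10% cyclodextrin in saline, or 10 mg/kg i.p. or orally at 1 mg/mL in 40% PEG400/saline. Plasma taken at 5, 10, 15, 30, 60, 90, 120, 180, 240 and 360 min, three mice per time. Acetonitrile precipitation, C18 HPLC with UV detection at 329 nm against a plasma standard curve. Parameters derived from mean concentrations.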

[2] = Cytotoxicity against Chinese hamster DNA-PK proficient V3-YAC cells assessed as cell survival at 0.5 umol/L measured after 16 hrs by crystal violet staining based assay relative to control; format: toxicity, Cricetulus griseus; settings: dose 0.5 µmol/L, read-out: Activity
How it was run: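 Exponentially growing cells exposed 16 h to agent (0.5 or 1.0 μmol/L), with or without etoposide or doxorubicin, at 0.5% DMSO final; controls get DMSO alone. Cells are then trypsinized, reseeded at 100–100,000 per dish in drug-free medium and grown 10–14 days. Colonies stained with crystal violet and counted automatically.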

[3] = Ratio of drug level in spleen to plasma of human SW620 cell xenografted athymic nude CD1 mouse at 10 mg/kg, ip measured after 90 mins by HPLC analysis; format: ADME, organism-based
How it was run: (§2)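 Female CD-1 nu/nu mice bearing s.c. flank SW620 tumours (1×10^7 cells, ~650 mm³ at 10–14 days) given 10 mg/kg i.p. Tissues snap frozen, homogenised 1:3 in PBS. Acetonitrile precipitation, C18 HPLC with acetate pH 5/acetonitrile 75:25 mobile phase, UV 329 nm; tissue levels by method of addition. Tissue/plasma ratio, mean of three mice per time.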

[4] = In vivo inhibition of DNA-PK in human SW620 cells xenografted athymic nude CD1 mouse assessed as potentiation of etoposide phosphate-induced antitumor activity at 10 mg/kg, ip administered 5 times daily for 5 days relative to control; format: functional, SW-620; settings: time 5 day
How it was run: (§3)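 CD-1 nude mice carry palpable s.c. SW620 xenografts (~5×5 mm, 8-10 days), five per group. Treated i.p. daily for 5 days with saline, agent in 40% PEG 400/saline, etoposide phosphate 11.35 mg/kg (equal to 10 mg/kg etoposide), or both, agent given immediately before etoposide phosphate. Read-outs are median relative tumour volume, time to 4× volume (growth delay) and body weight.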

[5] = In vivo inhibition of DNA-PK in human SW620 cells xenografted athymic nude CD1 mouse assessed as potentiation of etoposide phosphate-induced antitumor activity by measuring tumor growth delay at 10 mg/kg, ip administered 5 times daily for 5 days (reference value: 2.7 day); format: functional, SW-620; settings: time 5 day; how it was run: as §3
[6] = Tmax in BALB/c mouse at 5 mg/kg, iv by HPLC analysis; format: ADME, organism-based; settings: in vivo; how it was run: as §1
[7] = Ratio of drug level in liver to plasma of human SW620 cell xenografted athymic nude CD1 mouse at 10 mg/kg, ip measured after 30 mins by HPLC analysis; format: ADME, organism-based; how it was run: as §2
[8] = Ratio of drug level in kidney to plasma of human SW620 cell xenografted athymic nude CD1 mouse at 10 mg/kg, ip measured after 30 mins by HPLC analysis; format: ADME, organism-based; settings: kidney and plasma; how it was run: as §2
[9] = Ratio of drug level in kidney to plasma of human SW620 cell xenografted athymic nude CD1 mouse at 10 mg/kg, ip measured after 15 mins by HPLC analysis; format: ADME, organism-based; settings: kidney and plasma; how it was run: as §2
[10] = AUClast in BALB/c mouse at 5 mg/kg, iv by HPLC analysis; format: ADME, organism-based; settings: in vivo; how it was run: as §1
[11] = Cmax in BALB/c mouse at 10 mg/kg, ip by HPLC analysis; format: ADME, organism-based; settings: in vivo; how it was run: as §1
SW-620 = assay: Cell cycle arrest in human SW620 cells assessed as reduction in S-phase cell population at 1 umol/L measured after 1 hr by propidium iodide staining based flow cytometry relative to control; format: toxicity; design: scale not given: the % may be the effect or the level left; settings: sw-620, 1 µM, dose 1 µmol/L
How it was run: (§4)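 Asynchronous SW620 or LoVo cells, seeded 24 h earlier, given control or 1 μmol/L agent medium for 1 h before ionizing radiation, etoposide or doxorubicin, then incubated a further 16 h. Cells fixed in 70% ethanol, stained with propidium iodide (400 μg/mL) plus RNase (1 mg/mL), and analysed by 488 nm flow cytometry.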

[12] = Ratio of drug level in spleen to plasma of human SW620 cell xenografted athymic nude CD1 mouse at 10 mg/kg, ip measured after 60 mins by HPLC analysis; format: ADME, organism-based; how it was run: as §2
LoVo = assay: Cell cycle arrest in human LoVo cells assessed as reduction in S-phase cell population at 1 umol/L measured after 1 hr by propidium iodide staining based flow cytometry relative to control; format: toxicity; design: scale not given: the % may be the effect or the level left; settings: 1 µM, dose 1 µmol/L; how it was run: as §4
[13] = Clearance in BALB/c mouse at 5 mg/kg, iv by HPLC analysis; format: ADME, organism-based; settings: in vivo; how it was run: as §1
[14] = Ratio of drug level in kidney to plasma of human SW620 cell xenografted athymic nude CD1 mouse at 10 mg/kg, ip measured after 90 mins by HPLC analysis; format: ADME, organism-based; how it was run: as §2

O=c1cc(N2CCOCC2)oc2c(-c3cccc4c3sc3ccccc34)cccc12
half-life [1]: 53 min
viability at 16 h, 0.5 µM [2]: 97%
Kp at 1.5 h [3]: 8.7
Efficacy [4]: 100%
Time [5]: 5.4 days
Tmax [6]: 5 min
Kp at 0.5 h [7]: 11
Kp at 0.5 h [8]: 3.4
Kp at 0.25 h [9]: 4.2
AUC(0-t) [10]: 1.27 µg·h/mL
Cmax [11]: 2.4 µg/mL
Activity (SW-620): 24%
Kp at 1 h [12]: 3.2
Activity (LoVo): 72%
clearance [13]: 3.9 L/h/kg
Kp at 1.5 h [14]: 14
